Reference: ChEMBL document CHEMBL4376860, “Discovery of Novel Dual Poly(ADP-ribose)polymerase and Phosphoinositide 3-Kinase Inhibitors as a Promising Strategy for Cancer Therapy” (J Med Chem, 2020)
The source made the active and inactive calls. The rule behind the calls is not given here.

How the values were obtained:
[1] = test system: CAKI-1; test: Antiproliferative activity against human CAKI-1 cells measured after 7 days by Celltiter-glo assay; assay type: functional, cell-based; settings: CAKI-1, 168 h
Summary of the method: (§1)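 Cells maintained in RPMI1640 with 10% FBS at 37 °C, 5% CO2. Seeded the day before dosing, grown 12 h, then exposed to graded compound concentrations for 7 days. CellTiter-Glo reagent added, 10 min at room temperature, luminescence read. Inhibition % = (1-(RLU compound - RLU blank)/(RLU DMSO - RLU blank))×100. IC50 from nonlinear regression, normalized dose-response fit.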

[2] = test system: MDA-MB-468; test: Induction of apoptosis in human MDA-MB-468 cells assessed as late apoptotic cells at 1 uM measured after 72 hrs by Annexin V-FITC/propidium iodide staining based flow cytometry (reference value: 0.78%); assay type: functional
[3] = test system: MDA-MB-468; test: Inhibition of PI3K in human MDA-MB-468 cells assessed as reduction in RAD51 foci formation at 1 uM measured after 72 hrs by DAPI staining based immunofluorescence microscopic analysis; assay type: cell-based
Summary of the method: (§2)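 RAD51 foci in MDA-MB-468 cells on coverslips after 72 h drug exposure. Cells fixed (3% formaldehyde), permeabilized (0.1% Triton X-100), blocked in 10% FBS/PBS, incubated overnight at 4 °C with rabbit anti-RAD51 polyclonal, then secondary antibody plus DAPI. Foci and percent positive cells (>5 foci per cell) counted from about 200 cells. Mean ± SD of three independent experiments.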

[4] = test system: MDA-MB-468; test: Inhibition of PI3K in human MDA-MB-468 cells assessed as reduction in BRCA2 mRNA level at 1 uM by Trizol reagent-based RT-PCR analysis; assay type: cell-based
Summary of the method: (§3)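 Total RNA from treated MDA-MB-468 cells extracted with TRIzol. BRCA1 or BRCA2 mRNA quantified by real-time PCR with GAPDH as internal control. Results given as fold change relative to the internal control. Mean ± SD of three independent experiments.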

[5] = test system: MDA-MB-468; test: Antiproliferative activity against human MDA-MB-468 cells measured after 7 days by Celltiter-glo assay; assay type: functional, cell-based; settings: MDA-MB-468, 168 h; summary of the method: as §1
[6] = test system: MDA-MB-231; test: Potency index, ratio of BKM120 IC50 to test compound IC50 for antiproliferative activity against human MDA-MB-231 cells; assay type: functional
[7] = test system: MDA-MB-231; test: Antiproliferative activity against human MDA-MB-231 cells measured after 7 days by Celltiter-glo assay; assay type: functional, cell-based; settings: MDA-MB-231, 168 h; summary of the method: as §1
[8] = test system: MDA-MB-468; test: Induction of apoptosis in human MDA-MB-468 cells assessed as early apoptotic cells at 1 uM measured after 72 hrs by Annexin V-FITC/propidium iodide staining based flow cytometry (reference value: 3.88%); assay type: functional
[9] = test system: MDA-MB-468; test: Induction of apoptosis in human MDA-MB-468 cells assessed as necrotic cells at 1 uM measured after 72 hrs by Annexin V-FITC/propidium iodide staining based flow cytometry (reference value: 0.13%); assay type: functional
[10] = test system: MDA-MB-468; test: Inhibition of PI3K in human MDA-MB-468 cells assessed as reduction in BRCA1 mRNA level at 1 uM by Trizol reagent-based RT-PCR analysis; assay type: cell-based; summary of the method: as §3
[11] = test system: A2780; test: Antiproliferative activity against human A2780 cells measured after 7 days by Celltiter-glo assay; assay type: functional, cell-based; settings: A2780, 168 h; summary of the method: as §1
[12] = test system: MDA-MB-468; test: Induction of DNA damage in human MDA-MB-468 cells at 1 uM measured after 72 hrs by comet assay; assay type: functional, cell-based
Summary of the method: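 MDA-MB-468 cells treated for 72 h, harvested and run in a neutral comet assay. Ethidium bromide staining after electrophoresis. About 200 cell images per group analysed with CASP. DNA damage scored as tail intensity (percentage DNA in tail) and olive tail moment. Mean ± SD of three independent experiments.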

[13] = test system: HCC1937; test: Antiproliferative activity against human HCC1937 cells measured after 7 days by Celltiter-glo assay; assay type: functional, cell-based; settings: HCC1937, 168 h; summary of the method: as §1
[14] = test system: Jurkat; test: Antiproliferative activity against human Jurkat cells measured after 7 days by Celltiter-glo assay; assay type: functional, cell-based; settings: 168 h; summary of the method: as §1
[15] = test system: MDA-MB-468; test: Induction of apoptosis in human MDA-MB-468 cells assessed as viable cells at 1 uM measured after 72 hrs by Annexin V-FITC/propidium iodide staining based flow cytometry (reference value: 95.2%); assay type: functional; settings: MDA-MB-468, 72 h, read-out: Activity
[16] = test system: HCT-116; test: Potency index, ratio of BKM120 IC50 to test compound IC50 for antiproliferative activity against human HCT116 cells; assay type: functional
[17] = test system: Ramos; test: Antiproliferative activity against human Ramos cells measured after 7 days by Celltiter-glo assay; assay type: functional, cell-based; settings: 168 h; summary of the method: as §1
[18] = biological target: Phosphatidylinositol 4,5-bisphosphate 3-kinase catalytic subunit alpha isoform (Homo sapiens, UniProt P42336); test: Inhibition of PI3Kalpha (unknown origin) using PIP2 as substrate measured after 1 hr by ADP-glo plus luminescence assay
[19] = test system: SW-620; test: Antiproliferative activity against human SW620 cells measured after 7 days by Celltiter-glo assay; assay type: functional, cell-based; settings: SW-620, 168 h; summary of the method: as §1
[20] = test system: HCT-116; test: Antiproliferative activity against human HCT116 cells measured after 7 days by Celltiter-glo assay; assay type: functional, cell-based; settings: HCT-116, 168 h; summary of the method: as §1
[21] = test system: BXPC-3; test: Antiproliferative activity against human BxPC3 cells measured after 7 days by Celltiter-glo assay; assay type: functional, cell-based; settings: BXPC-3, 168 h; summary of the method: as §1
[22] = test system: A549; test: Antiproliferative activity against human A549 cells measured after 7 days by Celltiter-glo assay; assay type: functional, cell-based; settings: A549, 168 h; summary of the method: as §1
[23] = test system: MDA-MB-468; test: Inhibition of PI3K in human MDA-MB-468 cells assessed as increase in gammaH2AX foci formation at 1 uM measured after 72 hrs by DAPI staining based immunofluorescence microscopic analysis; assay type: cell-based
Summary of the method: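 MDA-MB-468 cells on coverslips given drugs for 72 h. Fixed in 3% formaldehyde, permeabilized with 0.1% Triton X-100, blocked in 10% FBS/PBS, then rabbit anti-γH2AX (Ser139) overnight at 4 °C. Secondary antibody and DAPI stain followed. About 200 cells scored for foci; a cell was positive with more than 5 foci. Three independent experiments.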

[24] = test system: DU-145; test: Antiproliferative activity against human DU145 cells measured after 7 days by Celltiter-glo assay; assay type: functional, cell-based; settings: DU-145, 168 h; summary of the method: as §1
[25] = test system: SW-620; test: cells; settings: Homo sapiens, SW-620, 168 h, read-out: pIC50 (converted)
[26] = test system: MDA-MB-231; test: cells; settings: Homo sapiens, MDA-MB-231, 168 h, read-out: pIC50 (converted)
[27] = test system: A2780; test: cells; settings: Homo sapiens, A2780, 168 h, read-out: pIC50 (converted)
[28] = test system: MDA-MB-468; test: Inhibition of PI3K in human MDA-MB-468 cells assessed as reduction in RAD51 foci formation at 1 uM measured after 72 hrs in presence of PARP inhibitor olaparib by DAPI staining based immunofluorescence microscopic analysis; assay type: cell-based; summary of the method: as §2
[29] = test system: DU-145; test: cells; settings: Homo sapiens, DU-145, 168 h, read-out: pIC50 (converted)
[30] = test system: MDA-MB-468; test: Induction of apoptosis in human MDA-MB-468 cells assessed as early apoptotic cells at 1 uM measured after 72 hrs in presence of PARP inhibitor olaparib by Annexin V-FITC/propidium iodide staining based flow cytometry (reference value: 3.88%); assay type: functional

Sequence of Phosphatidylinositol 4,5-bisphosphate 3-kinase catalytic subunit alpha isoform (P42336 whole entry, canonical isoform): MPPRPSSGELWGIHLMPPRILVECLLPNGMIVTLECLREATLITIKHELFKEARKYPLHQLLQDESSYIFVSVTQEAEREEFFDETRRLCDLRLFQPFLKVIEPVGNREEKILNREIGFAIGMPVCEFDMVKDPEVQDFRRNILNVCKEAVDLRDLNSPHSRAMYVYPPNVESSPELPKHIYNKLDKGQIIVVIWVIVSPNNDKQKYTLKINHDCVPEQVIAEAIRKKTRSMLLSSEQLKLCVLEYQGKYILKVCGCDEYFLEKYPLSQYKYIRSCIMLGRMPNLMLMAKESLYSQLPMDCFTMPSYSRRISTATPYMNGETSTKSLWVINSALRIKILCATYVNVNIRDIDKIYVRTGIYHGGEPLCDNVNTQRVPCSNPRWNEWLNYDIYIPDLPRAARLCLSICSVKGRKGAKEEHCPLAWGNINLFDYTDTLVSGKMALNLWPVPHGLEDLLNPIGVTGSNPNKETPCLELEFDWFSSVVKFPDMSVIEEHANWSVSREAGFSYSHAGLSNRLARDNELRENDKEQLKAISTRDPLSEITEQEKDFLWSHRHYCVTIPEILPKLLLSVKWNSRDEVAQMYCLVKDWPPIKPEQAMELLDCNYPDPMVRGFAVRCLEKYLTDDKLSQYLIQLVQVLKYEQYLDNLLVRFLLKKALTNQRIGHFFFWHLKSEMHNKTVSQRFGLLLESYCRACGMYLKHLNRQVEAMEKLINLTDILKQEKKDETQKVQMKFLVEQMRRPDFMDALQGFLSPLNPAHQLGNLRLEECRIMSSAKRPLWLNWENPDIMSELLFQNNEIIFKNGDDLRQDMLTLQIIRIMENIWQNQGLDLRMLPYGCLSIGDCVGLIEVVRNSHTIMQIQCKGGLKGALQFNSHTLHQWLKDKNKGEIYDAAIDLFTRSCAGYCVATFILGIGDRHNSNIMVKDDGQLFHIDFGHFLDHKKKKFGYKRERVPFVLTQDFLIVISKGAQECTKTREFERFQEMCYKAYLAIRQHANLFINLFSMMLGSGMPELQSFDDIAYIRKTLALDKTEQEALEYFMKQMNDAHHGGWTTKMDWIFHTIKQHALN

Compound	IC50 [1]	Activity [2]	inhibition [3]	inhibition [4]	IC50 [5]	IC50 [7]	Activity [8]	Activity [9]	inhibition [10]	IC50 [11]	Activity [12]	IC50 [13]	IC50 [14]	viability at 1 µM [15]	IC50 [17]	IC50 [19]	IC50 [20]	IC50 [21]	IC50 [22]	IC50 [24]	other results
Nc1cc(C(F)(F)F)c(-c2nc3c(c(N4CCOCC4)n2)CCN(C(=O)c2cc(Cc4n[nH]c(=O)c5ccccc45)ccc2F)C3)cn1	955 nM	21%	Active	Active	977 nM	1000 nM	21.9%	1.44%	Active	398 nM	Active	1050 nM	933 nM	55.7%	1070 nM	2820 nM	871 nM	1070 nM	537 nM	891 nM	Ratio IC50 [6]: >=4; Ratio IC50 [16]: >=4; IC50 [18]: 5.62 nM; inhibition [23]: Active
Nc1cc(C(F)(F)F)c(-c2cc(N3CCOCC3)nc(N3CCOCC3)n2)cn1 [BUPARLISIB]	2750 nM	1.82%	Active	Active	3980 nM	6030 nM	6.13%	0.16%	Active	417 nM	Active	6310 nM	1410 nM	91.9%	3630 nM	5130 nM	3630 nM	4070 nM	1700 nM	3800 nM	IC50 [25]: 3240 nM; IC50 [26]: 1580 nM; IC50 [27]: 347 nM; inhibition [28]: Active; IC50 [29]: 1170 nM; Activity [30]: 9.21%
